Source: PubChem BioAssay
Most compounds without a hit are left out; they make up all but 9.2% or so of the library.
H69AR growth 86K: blocks growth of human H69AR lung tumor cells | H69AR lung tumor viability, ATP luminescence, 72 h; hits give low values | viability, % at 10 µM | 85,000 tested, 6% active;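 active = viability at or below 40%; inactive = viability above 40%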;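 note: multidrug resistant small cell line overexpressing MRP-1 efflux transporter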
ERa coact pot: ER-alpha (human) coactivator binding potentiation. coactivator binding (% of control), % at 25.6 µM. 86,000 tested, 1.3% active. TR-FRET ERalpha-LBD/SRC-Cy5 coactivator binding, 2 h; 100 = basal binding, no effect. AID 639. P03372; in the data active = activity above about 200%;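 note: binding measured in presence of low estradiol as agonist stimulus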
Fibroblast inh: blocks proliferation of human lung fibroblasts | LL 47 human lung fibroblast viability, ATP luminescence; hits give low values | viability, % at 10 µM | 85,000 tested, 1.1% active | AID 719;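 active = viability at or below 50% in the single dose screen; inactive = viability above 50%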;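 note: compound exposure lasted 72 h before the ATP readout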
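test system = LL 47 human lung fibroblasts | amount = 1,150 fibroblasts seeded per well | medium = 15% FBS in IMEM | times = overnight cell rest, 72 h compound treatment at 37 °C | measured by = CellTiter-Glo luminescence measuring cellular ATP | read-out = viability percentage against median untreated-cell control | benchmarks = cell-only wells, no compound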
HUVEC prolif 384: blocks proliferation of human endothelial cells. HUVEC proliferation, CellTiter-Glo luminescence, 72 h; hits give low values. viability, % at 10 µM (by protocol). 86,000 tested, 1.1% active;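 active = viability at or below 30%; inactive = viability above 30%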
ERb coact inh: blocks coactivator binding to human estrogen receptor beta. inhibition, % at 25.6 µM. 86,000 tested, 1.3% active. TR-FRET ER-beta LBD / SRC1-Cy5 peptide binding; receptor agonist-loaded with 1 µM estradiol;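 active = compounds whose percent inhibition of the receptor-coactivator binding signal exceeds about 50% in the single-dose screen, limit read from the data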
Target sequence (Q92731 whole entry, looked up, the tested form may be a part): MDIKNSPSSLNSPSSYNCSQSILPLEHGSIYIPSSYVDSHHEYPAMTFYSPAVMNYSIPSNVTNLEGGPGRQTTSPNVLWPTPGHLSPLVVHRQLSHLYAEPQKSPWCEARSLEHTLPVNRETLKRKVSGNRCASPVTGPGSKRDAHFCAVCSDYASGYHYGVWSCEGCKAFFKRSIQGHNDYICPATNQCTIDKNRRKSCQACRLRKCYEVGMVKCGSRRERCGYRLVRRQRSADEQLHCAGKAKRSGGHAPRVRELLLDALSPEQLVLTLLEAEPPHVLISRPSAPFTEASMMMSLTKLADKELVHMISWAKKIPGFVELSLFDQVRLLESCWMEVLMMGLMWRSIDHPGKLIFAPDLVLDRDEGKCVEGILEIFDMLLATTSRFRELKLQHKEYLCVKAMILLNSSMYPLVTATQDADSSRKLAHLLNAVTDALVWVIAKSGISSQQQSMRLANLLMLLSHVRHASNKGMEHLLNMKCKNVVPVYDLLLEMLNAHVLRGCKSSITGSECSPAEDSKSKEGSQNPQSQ
ERa coact inh: ER-alpha (human) coactivator binding inhibition | TR-FRET ER-alpha LBD / SRC-1 peptide, estradiol-bound | inhibition, % at 25.6 µM | 86,000 tested, 1.7% active; in the data active = inhibition above about 50%
Large screens that a line does not name were inactive; ! = not confirmed by another sample; [ ] = another dose, or the depositor's remark.

Cn1c(=NC(=O)C2CC2)sc2cccc(F)c21	none
COCCCNC(=O)c1ccc(Cn2c(=O)c3ccccc3n(Cc3ccccc3C)c2=O)cc1	H69AR growth 86K 18.8
Cc1cc(C(=O)CN2C(=O)NC(Cc3c[nH]c4ccccc34)C2=O)c(C)n1C (configuration not stated)	ERb coact inh 94[fluorescence artefact?]
COc1ccc(NC(=O)c2cc3c(-c4ccc(OC)c(OC)c4)nn(C)c3s2)cc1OC	H69AR growth 86K 9.7
CC(C)Cn1c(SCC(=O)N2CCN(S(=O)(=O)c3ccccc3)CC2)nc2ccccc21	H69AR growth 86K 31
COc1ccc(Cl)cc1Nc1nc(N2CCCC2)nc(N2CCCC2)n1	none
O=C(NC(C(=O)c1ccccc1)n1c(=O)cc[nH]c1=S)c1ccccc1 (configuration not stated)	none
CCn1c(SCC(=O)Nc2ccc3c(c2)OCO3)nc2ccccc21	none
CC(c1ccccc1)C1C(C#N)=C(N)OC2=C1C(=O)CC(C)(C)C2 (configuration not stated)	none
COc1cccc(NC2SC(=O)N(c3ccccc3)C2=O)c1 (configuration not stated)	ERa coact pot 204
CCC1Oc2nc(SC)nnc2-c2ccccc2N1C(=O)c1ccccc1 (configuration not stated)	H69AR growth 86K 25
CCOC(=O)c1cnc(SCC(=O)Nc2ccc(NC(=O)CC)c(OC)c2)nc1N	none
O=c1cc(N2CCC3(CC2)OCCO3)[nH]c(=O)n1C1CCCCC1	none
OCCN1CCN(CCCN2c3ccccc3Sc3ccc(Cl)cc32)CC1	H69AR growth 86K 1.5, Fibroblast inh 28.2, HUVEC prolif 384 1.8
CCCCCCC(=O)c1c(C)[nH]c(C(=O)OCC)c1C	none
O=C(CN1C(=O)NC2(CCCCCC2)C1=O)N1CCN(S(=O)(=O)c2ccc(Cl)cc2)CC1	none
COc1ccc2c(c1OC)C(=O)N1c3ccccc3C(=O)N(c3ccccc3F)C21 (configuration not stated)	H69AR growth 86K 3.7
N#CC1=C(c2ccccc2)N=P(N2CCOCC2)(N2CCOCC2)N=C1N1CCOCC1	none
O=C(Nc1nc2ccccc2n1CCN1CCOCC1)c1cn(-c2ccccc2)nc1-c1ccccc1	H69AR growth 86K 19
CCN(C(=O)CN1CCN(c2ccccc2OC)CC1)c1c(N)n(Cc2ccccc2)c(=O)[nH]c1=O	none
CCOC(=O)c1c(NC(=O)CSc2nnnn2CC)sc(C)c1C	H69AR growth 86K 30.6
Cc1ccc2[nH]c3c(N4CCCCCC4)ncnc3c2c1	HUVEC prolif 384 32.2
CCC1CCCCN1C(=O)CSc1nnc(CNC(=O)COc2ccc(Cl)cc2)o1 (configuration not stated)	none
Oc1ccccc1-c1cc(-c2ccco2)[nH]n1	none
Cc1oc(-c2ccccc2)nc1C(=O)Nc1nccs1	ERa coact inh 52.3[fluorescence artefact?]
CC(=O)Nc1ccc(Cl)cc1C(=O)O	none
CC(C)(C)c1nn(-c2ccccc2)c2[nH]c(=O)c(CNc3ccc4c(c3)OCCO4)cc12	none
O=C1c2oc3ccccc3c(=O)c2C(c2ccc(Br)cc2)N1c1ncccn1 (configuration not stated)	ERa coact pot 316
CCCCn1c(SCC(=O)NCc2ccccc2)nc2ccc(N3CCOCC3)cc2c1=O	none
Cc1ccc(N(CC2=NCCN2)c2cccc(O)c2)cc1	ERb coact inh 70.2!
O=C(Cn1c(=O)oc2ccccc21)Nc1ccc(S(=O)(=O)N2CCCCC2)cc1	ERa coact inh 63[fluorescence artefact?]
NC(=O)c1oc2ccccc2c1NC(=O)c1ccccc1	none
Cc1ccc(C2C(C#N)=C(N)Oc3n[nH]c(C)c32)cc1 (configuration not stated)	none
C=CCn1c(CSc2nc3ccccc3s2)nnc1SCC(=O)NCc1ccccc1	none
CCCCCCN1CC(O)=C(c2nc3ccccc3[nH]2)C1=N	ERa coact pot 244.1[fluorescence artefact?], ERa coact inh 60.7[fluorescence artefact?]
COCCCn1c(SCC(=O)N2CCc3ccccc32)nnc1-c1ccco1	none
COc1ccc(C(=O)CSc2nnc(-c3ccc(C)cc3)o2)cc1	ERa coact inh 51[fluorescence artefact?]
c1ccc(-c2nn3c(-c4ccncc4)nnc3s2)nc1	ERa coact inh 58[fluorescence artefact?]
O=C1CSC(c2cn(-c3ccccc3)nc2-c2cc3ccccc3oc2=O)N1Cc1ccccc1 (configuration not stated)	H69AR growth 86K 24.3
O=C(Nc1nc2ccccc2n1CCN1CCCCC1)c1ccco1	none
Cc1cc(NCCCn2ccnc2)n2ncc(-c3ccc(Cl)cc3)c2n1	H69AR growth 86K 19, Fibroblast inh 22, HUVEC prolif 384 9.4
COc1ccc(CC(=O)OCC(=O)Nc2ncc(Cl)cc2Cl)cc1OC	none
O=C(NCC1c2ccccc2CCN1C(=O)CN1C(=O)c2ccccc2C1=O)C1CCCCC1 (configuration not stated)	none
CCC1Oc2ccc(C)cc2N(CC(=O)N(Cc2ccncc2)Cc2ccco2)C1=O (configuration not stated)	H69AR growth 86K 34.4
COc1cc(C2=NOC(C(=O)NCc3cccs3)C2)cc(OC)c1OC (configuration not stated)	H69AR growth 86K 24.0
CCN(CC)C(=O)CSc1nc(N)c(C#N)c(-c2cccs2)c1C#N	ERa coact pot 221[fluorescence artefact?]
Cc1cc(C)c2c(n1)sc1c(N3CCOCC3)ncnc12	HUVEC prolif 384 21.6
Cc1ccc(CN(CC2CCCO2)C(=O)CN2C(=O)C(C(C)C)Oc3ccccc32)o1 (configuration not stated)	H69AR growth 86K 38.3
Cc1cc(C)c2nc(SCC(=O)Nc3ccccc3N3CCOCC3)c(C#N)cc2c1	ERa coact pot 353[fluorescence artefact?]
CCOc1ccc(NC(=O)c2cc3c(C)nc4ccccc4c3o2)cc1	H69AR growth 86K 29.8
CCCCNC(=O)Nc1nnc(-c2ccc(OCC)cc2)o1	none
CC(C)(C)NC(=O)NC(=O)COC(=O)c1ccco1	none
O=c1cc(N2CCN(c3ccc(F)cc3)CC2)[nH]c(=O)n1C1CCCCC1	H69AR growth 86K 35.0
O=C(c1ccc(Br)o1)N1CCN(c2ncccn2)CC1	none
O=c1[nH]ncc(NCCCO)c1Cl	none
O=C1NCCCc2c1oc1ccc(O)cc21	none
Cc1ccc2c(c1)cc(CN(Cc1ccco1)S(=O)(=O)c1ccccc1)c1nnnn12	none
COc1ccc(C(=O)N/C(N)=N/c2nc3ccccc3o2)cc1	H69AR growth 86K 18.8
O=c1c(Cl)c(NCCCO)cnn1-c1nc2ccccc2[nH]1	H69AR growth 86K 0.6, Fibroblast inh 26
O=C1C(Cl)=C(NCC2CCCO2)C(=O)N1CCc1ccccc1 (configuration not stated)	none
Cc1ccc(-n2c(SCC(N)=O)nnc2-c2cccnc2)c(C)c1	none
CN1CCN(c2nc3ccccc3nc2C(C#N)C(=O)OC2CCCCC2)CC1 (configuration not stated)	H69AR growth 86K 19.4, HUVEC prolif 384 3.7
